ChEMBL document CHEMBL1157607, “Piracetam defines a new binding site for allosteric modulators of alpha-amino-3-hydroxy-5-methyl-4-isoxazole-propionic acid (AMPA) receptors” (J Med Chem, 2010)
The source made the active and inactive calls. The rule behind the calls is not given here.

Key:
[1] = Binding affinity to subsite B/B' and subsite C/C' in S1S2 domain of GluA2 receptor expressed in Escherichia coli by crystallography
Outline: (§1)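 GluA2 S1S2 domain (flip form via N754S, GluA2i) expressed in E. coli Origami B (DE3) cells, IPTG 0.5 mM final at 20°C for 20 h. Purified by Ni-NTA, sizing and ion exchange with glutamate in all buffers. Protein at 0.3 mM with 10 mM glutamate, ligand 5 mM final. Co-crystals grown by hanging drop at 4°C against 16–18% PEG 8K, 0.1 M sodium cacodylate, 0.1–0.15 M zinc acetate, pH 6.5.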

[2] = Binding affinity to subsite C/C' in S1S2 domain of GluA2 receptor expressed in Escherichia coli by crystallography; outline: as §1
[3] = Binding affinity to subsite A in S1S2 domain of GluA2 receptor expressed in Escherichia coli by crystallography; outline: as §1

Compound | Activity [1] | Activity [2] | Activity [3]
C=CCSCC1Nc2cc(Cl)c(S(N)(=O)=O)cc2S(=O)(=O)N1 (stereo not given) | Active | – | –
NS(=O)(=O)c1cc2c(cc1Cl)NCNS2(=O)=O | – | Active | –
NS(=O)(=O)c1cc2c(cc1Cl)NC(C(Cl)Cl)NS2(=O)=O (stereo not given) | Active | – | –
NS(=O)(=O)c1cc2c(cc1Cl)NC(C1CC3C=CC1C3)NS2(=O)=O (stereo not given) | Active | – | –
COc1ccc(C(=O)N2CCCC2=O)cc1 | Active | – | Active
O=C1c2cc3c(cc2OC2CCCN12)OCCO3 (stereo not given) | Active | – | Active
CC1Nc2ccc(Cl)cc2S(=O)(=O)N1 (stereo not given) | – | Active | –
NS(=O)(=O)c1cc2c(cc1C(F)(F)F)NCNS2(=O)=O | – | Active | –
